Screens as filed in PubChem.
Only some compounds are listed: those with a hit (about 3.7% of all), similar ones and a draw of the others.
E-sel inducer = E-selectin induction in HUVECs, primary screen, imaging, HUVEC, immunofluorescence imaging, single point; AID 686992, 2013; normalized: neutral wells 0, TNF-alpha wells 100; hit rate 0.37% among 260,000; P16581; activation, % at 7.58 µM;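 active = mean E-selectin-positive cell signal at least 10% of the positive control, reached in at least 60% of replicates, without over 20% cell loss; inconclusive = no rule given, readout overlaps actives, possibly toxicity-flagged; inactive = the rest, including those meeting only one limit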
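Assay system: HUVEC, human umbilical vein endothelial cells / Amount: 3,000 HUVEC/well / Controls: TNF-alpha positive control, DMSO neutral control / Compound dosing: single concentration / Medium: EGM-2 over gelatin coat / Evaluation: percent E-selectin-positive cells / Signal: immunofluorescence imaging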
FGF22 binding-1 = binders of human FGF22 protein, primary screen, FGF22 synaptogenesis inhibitor project, biophysical, thermal shift, single point; Fibroblast growth factor 22 (Homo sapiens), Q9HCT0; recombinant FGF22 thermal shift, SYPRO orange fluorescence; percent of sucrose octasulfate shift, DMSO zero; activity (Tm shift, normalised), % at 9.99 µM; hit rate 1.5% among 340,000; AID 651658, 2012;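 active = mean Tm shift, scaled 0 neutral to 100 positive control, at about 1.3% or above, every replicate too, limit read from the data; inconclusive = no clear call, values can overlap the other calls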
Target sequence (Q9HCT0 whole entry, looked up): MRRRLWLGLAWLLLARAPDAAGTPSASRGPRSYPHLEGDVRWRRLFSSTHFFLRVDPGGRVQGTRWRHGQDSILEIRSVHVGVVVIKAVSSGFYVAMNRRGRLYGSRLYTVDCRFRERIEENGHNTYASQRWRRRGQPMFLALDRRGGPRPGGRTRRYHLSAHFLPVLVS
ERAP1 HTS inh = human ERAP1 aminopeptidase inhibitors, primary screen, biochemical, single point, plate reader. hit rate 0.15% among 340,000. inhibition, % at 10.7 µM. recombinant ERAP1, Leu-AMC fluorescence, 60 min. Endoplasmic reticulum aminopeptidase 1 (Homo sapiens), Q9NZ08. AID 652197, 2013;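 active = mean replicate inhibition of at least 30%, or all replicates individually reaching that 30% level; inactive = mean below 30% and not every replicate reaching it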;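 note: 0% = neutral control wells and 100% = L-leucinethiol positive control wells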
F508del corr = F508del CFTR correction, initial screen, CFBE line, single point; hit rate 0.36% among 350,000; activity (quench increase), % at 7.58 µM; CFBE cells, YFP halide quenching; stimulated with forskolin plus potentiator P3; % fluorescence drop versus neutral controls;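 active = mean added fluorescence quench of at least 8% versus neutral control, with both replicates also reaching 8%; inconclusive = only one of the mean or replicate conditions met; inactive = mean below 8% and not both replicates reaching 8%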;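 note: cells transiently co-express mutant CFTR-F508del with the halide-sensitive YFP; corrector assay measuring rescue of mutant channel to the surface after 24 h compound exposure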
DENV2 CPE = inhibitors of DENV2 cytopathic effect, primary screen, cell-based, plate reader, single concentration; CPE inhibition, % at 9.99 µM; DENV2-infected cells, cytopathic effect rescue; AID 651640, 2012; hit rate 1.7% among 350,000; in the data active = CPE inhibition above about 20%, passing the limit was not always enough; inconclusive = no clear call, values can overlap the other calls; tested in BHK-21 cells;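 note: 0% = median of neutral control wells and 100% = median of positive control wells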
FGF22 binding-2 = binders of human FGF22 protein, dose response, FGF22 synaptogenesis inhibitor project, biophysical, thermal shift, cherry-pick retest | shares compounds with FGF22 binding-1 | recombinant FGF22 thermal shift, SYPRO orange fluorescence | thermal shift activity, °C (ΔTm) at 38 µM | hit rate 2% among 1,000;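 active = fitted rise in melting shift crosses a set limit at or below the top valid dose tested; inconclusive = flat fit at mid-level activity, or a poor quality fit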
FGF22 TSA = binders of human FGF22 protein, dose response, FGF22 synaptogenesis inhibitor project, biophysical, thermal shift, dry powder. shares compounds with FGF22 binding-1. Thermal shift assay, SYPRO orange, melting temperature shift. Tm shift (activity), % at 38 µM. 50 tested, under 10 active. AID 743017, 2013;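 active = compounds whose fitted dose curve of melting temperature shift rises past a set threshold within the tested doses; inconclusive = flat curve at moderate activity, or poor curve fit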
TSA no protein = compound-only thermal shift signal without protein, dose response, artefact control for FGF22 binder project, biochemical, cherry-picked samples, RT-PCR instrument | shares compounds with FGF22 binding-1 | AID 743019, 2013 | hit rate 2% among 1,000 | compound-only SYPRO orange thermal shift counter-screen, no protein | AC50, µM (top dose mostly 38 µM);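 active = rising signal whose fitted curve reaches the 0.54 level within the top valid dose, showing a melting point, actives reach about 13 µM in these data; inactive = the rest, including activity in the opposite direction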; note: value is where the raw curve crosses a fixed level and not half-maximal
* hit, by the source's call; i = inactive; ? = inconclusive; / = no result given; [ ] = another dose, or the depositor's remark.

SMILES	E-sel inducer	FGF22 binding-1	ERAP1 HTS inh	F508del corr	DENV2 CPE	FGF22 binding-2	TSA no protein	others
CN(CC(=O)Nc1ccccc1Cl)C(=O)COC(=O)c1ccc(-c2ccc(O)cc2)cc1	/	-0.1	1.9	-6.3	-4.9	/	/
O=C(C[C@@H]1C[C@@H]2c3cc(NC(=O)Nc4ccccc4)ccc3O[C@@H]2[C@@H](CO)O1)NCc1cccnc1	2.3	0.1	/	0.6	4.9	/	/
COc1cccc(-c2cn(CC[C@@H]3CC[C@H](NC(=O)CC4CC4)[C@@H](CO)O3)nn2)c1	0.0	-0.1	1.0	-2.5	-1.4	/	/
O=C(O)c1[nH]c2ccc(Br)cc2c1CCN1C(=O)c2cccc([N+](=O)[O-])c2C1=O	-0.1	3.0*	/	0.1	-1.4	/	i
C[C@@H]1CN([C@H](C)CO)C(=O)Cc2cc(NC(=O)Nc3cccc4ccccc34)ccc2O[C@H]1CN(C)S(=O)(=O)c1ccc(Cl)cc1	0.2	0.1	-1.3	0.3	-6.6	/	/
Cc1ccc(S(=O)(=O)Nc2ccc3c(c2)C(=O)N([C@@H](C)CO)C[C@@H](C)[C@H](CN(C)C(=O)Nc2ccc(F)cc2)O3)cc1	-0.2	0.0	0.4	1.5	1.2	/	/
CSc1ccc(C(=O)NCC2CCN(C(=O)C(=O)c3cc4ccccc4o3)CC2)cc1	0.2	1.5*	3.3	3.2	5.1	-0.037	i
Cc1ccc(-c2ccc([C@@H]3[C@@H](CO)N4C(=O)CN(C(=O)c5ccc(F)cc5)C[C@H]34)cc2)cc1	-0.6	1.2*	3.0	1.4	?	-0.125	i
O=C(c1ccccc1)N1CC(=O)N2[C@H](C1)[C@@H](c1ccc(C#CC3CC3)cc1)[C@@H]2CO	0.0	1.8*	4.3	3.0	-14.8	0.055[42 µM]	i
COc1ccc(S(=O)(=O)N[C@H]2CC[C@@H](CCNC(=O)CN3CCOCC3)O[C@@H]2CO)cc1	0.3	-0.1	0.9	-0.6	4.1	/	/
CCOc1ccc2[nH]cc(S(=O)(=O)c3ccc(Cl)cc3)c(=O)c2c1	/	0.1	-2.9	3.7	-2.2	/	/
O=C(Nc1ccsc1C(=O)O)c1cccc(C(F)(F)F)c1	0.2	1.5*	-4.6	0.2	18.7	0.186	i
C[C@H]1CN([C@@H](C)CO)C(=O)c2cc(NC(=O)CCN3CCOCC3)ccc2O[C@H]1CN(C)C(=O)NC1CCCCC1	-0.1	3.5*	-0.1	3.2	2.9	0.152[42 µM]	i
O=[N+]([O-])c1ccc(N/N=C/c2ccc[nH]2)cc1	0.4	3.1*	4.3	/	18.3	0.23	i
CCn1c2ccccc2c2cc(/C=N/NC(=O)c3ccncc3)ccc21	/	1.5*	-3.9	-4.0	-0.3	0.13	i
C[C@@H]1CCCCO[C@H](CN(C)C(=O)c2ccccc2)[C@@H](C)CN([C@H](C)CO)C(=O)c2cc(NC(=O)Nc3ccc4c(c3)OCO4)ccc2O1	0.0	0.7	-4.2	-1.5	3.3	/	/
O=C(N/N=C/c1ccc(C(F)(F)F)cc1)c1ccc(O)cc1	19.7	2.4*	0.3	1.3	-3.8	-0.069	i	FGF22 TSA=0.1
CS(=O)(=O)N1CC2(C1)[C@H](c1ccccc1)[C@@H](CO)N2CC1CC1	-0.2	-0.1	1.9	-1.7	-10.8	/	/
O=C(C[C@H]1CC[C@@H](NC(=O)Nc2cc(F)ccc2F)[C@@H](CO)O1)Nc1ccc(-c2ccccc2)cc1	2.5	1.3*	3.0	3.0	2.1	0.113[42 µM]	i
CCOCCCNS(=O)(=O)c1ccc(NC(=O)c2ccccc2)cc1	/	1.8*	-1.9	-1.8	1.4	0.028	i
C[C@H](CO)N1C[C@H](C)[C@H](CN(C)C(=O)Nc2cccc3ccccc23)Oc2ccc(NC(=O)Cn3cnnn3)cc2CC1=O	-3.9	-0.1	/	-1.7	-5.6	/	/
CCCN1C[C@@H](C)[C@@H](OC)CN(C)C(=O)c2ccc(NS(=O)(=O)c3cn(C)cn3)cc2OC[C@H]1C	0.3	-0.2	2.3	-2.0	0.2	/	/
O=C1CN(C(=O)COC(=O)c2ccc(Cl)cc2)c2ccccc2N1	-3.6	-0.2	0.2	1.7	-7.5	/	/
CCN(CC)C(=O)c1oc2ccc(S(=O)(=O)N3CCCCCC3)cc2c1C	/	0.1	6.1	-0.6	-0.9	/	/
CN1CCN(C(=O)C[C@@H]2C[C@@H]3c4cc(NC(=O)C5CCC5)ccc4O[C@@H]3[C@@H](CO)O2)CC1	0.2	0.0	-0.5	1.4	2.0	/	/
SMILES	E-sel inducer	FGF22 binding-1	ERAP1 HTS inh	F508del corr	DENV2 CPE	FGF22 binding-2	TSA no protein	others
C[C@H](NC(=O)C[C@@H]1C[C@@H]2c3cc(NC(=O)NC4CCCC4)ccc3O[C@@H]2[C@@H](CO)O1)c1ccccc1	-0.1	-0.2	-1.6	-4.7	8.1	/	/
O=c1c2cc([N+](=O)[O-])cc([N+](=O)[O-])c2[nH]n1-c1ccccc1	0.3	1.8*	6.6	3.4	3.1	0.257	i
C[C@@H]1CCCCO[C@@H](CN(C)C(=O)Nc2ccc3c(c2)OCO3)[C@@H](C)CN([C@@H](C)CO)C(=O)c2cc(NC(=O)NC3CCCCC3)ccc2O1	0.0	-0.4	1.8	1.1	13.1	/	/
COc1ccc(-c2ccc([C@@H]3[C@@H](CO)N4CCCCN(C(=O)c5ccc(F)cc5)C[C@@H]34)cc2)cc1	-0.6	34.3*	1.1	-1.0	-5.3	0.089[42 µM]	9.01µM*
CNC[C@H]1Oc2ccc(NC(=O)C3CCCCC3)cc2C(=O)N([C@@H](C)CO)C[C@H]1C	-0.5	1.2*	2.9	1.9	-4.5	0.17[42 µM]	i
O=C(N/N=C/c1c[nH]c2ccc(Br)cc12)C1CC1	4.0	2.2*	-0.6	0.5	2.9	-0.072	i
CCCN(C)C[C@H]1Oc2cc(C#Cc3cccnc3)ccc2S(=O)(=O)N([C@H](C)CO)C[C@@H]1C	-0.2	1.3*	0.9	-0.9	4.5	0.002	i
COc1cccc(NC(=O)N[C@@H]2CC[C@@H](CC(=O)Nc3ccccc3)O[C@H]2CO)c1	0.0	22.4*	0.1	1.5	-5.3	0.256	i
O=C1NC2(CCCCCC2)C(=O)N1Cc1cccc(Cl)c1	0.0	0.0	-1.0	0.6	-0.6	/	/
